Converted amounts (≈) assume the structure as drawn. The source made the active and inactive calls. The rule behind the calls is not given here.
Legend:
Human alphaherpesvirus 2 [1] = assay: Antiviral activity against Herpes simplex virus 2 Curtis assessed as inhibition of virus-induced cytopathic effect at 37 degC after 72 hrs by two-fold dilution method; assay type: functional; conditions: Human alphaherpesvirus 2, Curtis
In short: (§1)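 Susceptible monolayers in stationary tubes were infected with 100 tissue culture infective doses and allowed to adsorb for 1 h. Compound was then added in M-199 with 5% inactivated fetal calf serum at 50–0.3 μg/mL in twofold dilutions, four tubes per dilution. Tubes were held at 37 °C and CPE was scored at 48 and 72 h. MIC is the lowest nontoxic level giving complete CPE inhibition, with toxicity read from uninfected parallel tubes.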

Human alphaherpesvirus 1 [2] = assay: Antiviral activity against Herpes simplex virus 1 Sheely assessed as inhibition of virus-induced cytopathic effect at 37 degC after 72 hrs by two-fold dilution method; assay type: functional; conditions: Human alphaherpesvirus 1, Sheely; in short: as §1
Equine rhinovirus = assay: Antiviral activity against Equine rhinovirus assessed as inhibition of virus-induced cytopathic effect at 33 degC after 48 hrs by two-fold dilution method
Human alphaherpesvirus 2 [3] = assay: Antiviral activity against Herpes simplex virus 2 assessed as inhibition of virus-induced cytopathic effect at 37 degC after 72 hrs by two-fold dilution method; assay type: functional; conditions: for MIC: Human alphaherpesvirus 2, 72 h; in short: as §1
rhinovirus B14 = assay: Antiviral activity against Human rhinovirus 14 assessed as inhibition of virus-induced cytopathic effect at 37 degC after 72 hrs by two-fold dilution method; assay type: functional; conditions: Rhinovirus B
Influenza A virus [4] = assay: Antiviral activity against Influenza A2 virus Jap 170 infected in ferret trachea assessed as reduction in viral yield at 100 ug/ml after 3 days followed by compound-washout measured after 24 hrs by chick embryo-based hemagglutination titration method relative to control; assay type: functional; parameters: scale not given: the % may be the effect or the level left
[5] = test system: Respiratory syncytial virus; assay: Antiviral activity against Respiratory syncytial virus assessed as inhibition of virus-induced cytopathic effect at 37 degC after 72 hrs by two-fold dilution method; assay type: functional; conditions: human respiratory syncytial virus; in short: as §1
rhinovirus A2 = assay: Antiviral activity against Human rhinovirus 2 assessed as inhibition of virus-induced cytopathic effect at 37 degC after 72 hrs by two-fold dilution method; assay type: functional; conditions: Rhinovirus A
[6] = Antiviral activity against Human rhinovirus 17 assessed as inhibition of virus-induced cytopathic effect at 37 degC after 72 hrs by two-fold dilution method; assay type: functional, Human rhinovirus B17; conditions: Rhinovirus B
[7] = test system: unidentified influenza virus; assay: Antiviral activity against Parainfluenza virus assessed as inhibition of virus-induced cytopathic effect at 37 degC after 72 hrs by two-fold dilution method; assay type: functional; in short: as §1
Human alphaherpesvirus 1 [8] = assay: Antiviral activity against Herpes simplex virus 1 assessed as inhibition of virus-induced cytopathic effect at 37 degC after 72 hrs by two-fold dilution method; assay type: functional; conditions: Human alphaherpesvirus 1, 72 h; in short: as §1
Influenza A virus [9] = assay: Antiviral activity against Influenza A2 virus Jap 170 infected in ferret trachea assessed as reduction in viral yield at 200 ug/ml after 3 days followed by compound-washout measured after 24 hrs by chick embryo-based hemagglutination titration method relative to control; assay type: functional; parameters: scale not given: the % may be the effect or the level left

SMILES | MIC (Equine rhinovirus) [µg/mL] | other results
O=c1[nH]c(=O)n([C@H]2C[C@H](O)[C@@H](CO)O2)cc1I [IDOXURIDINE] | – | MIC (Human alphaherpesvirus 2 [1]): 6 µg/mL (≈ 16.9 µM); MIC (Human alphaherpesvirus 1 [2]): 6 µg/mL (≈ 16.9 µM)
CCC(=O)C(CCCCCCc1ccc(Cl)cc1Cl)C(=O)CC | 3 (≈ 8.4 µM) | –
Nc1ncnc2c1ncn2[C@@H]1O[C@H](CO)[C@@H](O)[C@@H]1O [VIDARABINE] | – | MIC (Human alphaherpesvirus 2 [1]): 12 µg/mL (≈ 44.9 µM); MIC (Human alphaherpesvirus 1 [2]): 12 µg/mL (≈ 44.9 µM)
CCC(=O)C(CCCCc1ccc(O)cc1)C(=O)CC | 6 (≈ 21.7 µM) | MIC (Human alphaherpesvirus 2 [3]): 12 µg/mL (≈ 43.4 µM)
CCC(=O)C(CC/C(=C/CCc1ccc(C(=O)OC)cc1)CC)C(=O)CC | 25 (≈ 67.1 µM) | –
CCC(=O)C(CCCCCCc1ccccc1)C(=O)CC | 6 (≈ 20.8 µM) | –
CCC(=O)C(CCCCCc1ccc(O)cc1)C(=O)CC | 12 (≈ 41.3 µM) | MIC (Human alphaherpesvirus 2 [3]): 12 µg/mL (≈ 41.3 µM)
CCC(=O)C(CCCc1ccc(O)cc1)C(=O)CC | – | inhibition (Human alphaherpesvirus 2 [3]): inactive
CCC(=O)C(CC/C=C/CCc1ccc(NC(C)=O)cc1)C(=O)CC | 12 (≈ 34.9 µM) | –
CCOC(=O)C(CC/C(=C/CCc1ccc2c(c1)OCO2)CC)C(C)=O (centres undefined) | 6 (≈ 16.6 µM) | –
CCC(=O)C(CC/C=C/CCc1ccc(OCc2ccccc2)cc1)C(=O)CC | 3 (≈ 7.64 µM) | –
CCC(=O)C(CCCCCCCc1ccc(O)cc1)C(=O)CC | 6 (≈ 18.8 µM) | MIC (Human alphaherpesvirus 2 [3]): 6 µg/mL (≈ 18.8 µM)
CC/C(=C\CCc1ccc2c(c1)OCO2)CCC(C(C)=O)C(C)=O | 6 (≈ 18.2 µM) | –
CCC(=O)C(CC/C=C/CCc1cc(OC)c(OCc2ccccc2)c(OC)c1)C(=O)CC | 6 (≈ 13.3 µM) | –
CCC(=O)C(CCCCCCc1ccc(Cl)cc1OC)C(=O)CC | 3 (≈ 8.5 µM) | –
CCC(=O)C(CCCCCCc1ccc(OC)cc1)C(=O)CC | 3 (≈ 9.42 µM) | –
CCC(=O)C(CCCCCCc1cccc(O)c1)C(=O)CC | 6 (≈ 19.7 µM) | –
CCC(=O)C(CC/C=C/CCc1ccc2c(c1)OCO2)C(=O)CC | 3 (≈ 9.08 µM) | –
CCC(=O)C(CCC(CC)CCCc1ccc2c(c1)OCO2)C(=O)CC (centres undefined) | 3 (≈ 8.32 µM) | –
CCC(=O)C(CC/C(=C/C=C/c1ccc2c(c1)OCO2)CC)C(=O)CC | 6 (≈ 16.8 µM) | –
CCC(=O)C(CCCCCCc1ccccc1O)C(=O)CC | 6 (≈ 19.7 µM) | –
CC/C(=C\CCc1ccc2c(c1)OCO2)CCC1CCCC1=O (centres undefined) | 6 (≈ 19.1 µM) | –
CCC(=O)C(CCCCCCc1ccc(OC(=O)c2cccc(C)c2)cc1)C(=O)CC | 3 (≈ 7.1 µM) | –

SMILES | MIC (Equine rhinovirus) [µg/mL] | other results
CCC(=O)C(CCCCCCc1ccccc1OC)C(=O)CC | 12 (≈ 37.7 µM) | –
CCC(=O)C(CC/C=C/CCc1ccc(OC(F)(F)F)cc1)C(=O)CC | 6 (≈ 16.2 µM) | –
CCC(=O)C(CCCCCCCCc1ccc(O)cc1)C(=O)CC | 3 (≈ 9.02 µM) | MIC (Human alphaherpesvirus 2 [3]): 3 µg/mL (≈ 9.02 µM)
CCC(=O)C(CCCCCCc1ccc(OC(=O)c2ccc(C)cc2)cc1)C(=O)CC | 12 (≈ 28.4 µM) | –
CCC(=O)C(CCCCCCc1ccc(OC(=O)c2ccccc2C)cc1)C(=O)CC | 6 (≈ 14.2 µM) | –
CCC(=O)C(CCCCCCc1ccc(Cl)cc1O)C(=O)CC | 0.7 (≈ 2.07 µM) | –
CCC(=O)C(CC/C(=C/CCc1ccc2c(c1)OCO2)CC)C(=O)CC | 6 (≈ 16.7 µM) | –
CCC(=O)C(CCCCCCc1ccc(OC(=O)c2cc(OC)c(OC)c(OC)c2)cc1)C(=O)CC | 6 (≈ 12 µM) | –
CCC(=O)C(CCCCCCCCCCc1ccc(O)cc1)C(=O)CC | 12 (≈ 33.3 µM) | MIC (Human alphaherpesvirus 2 [3]): 12 µg/mL (≈ 33.3 µM)
CCC(=O)C(CCCCCCCCCc1ccc(O)cc1)C(=O)CC | – | MIC (Human alphaherpesvirus 2 [3]): 6 µg/mL (≈ 17.3 µM)
CCC(=O)C(CCCCCCc1ccc(OC(=O)c2cccc(OC)c2)cc1)C(=O)CC | 3 (≈ 6.84 µM) | –
CCC(=O)C(CCCCCCc1ccc(OC(F)(F)F)cc1)C(=O)CC | 6 (≈ 16.1 µM) | –
Nc1ccn([C@@H]2O[C@H](CO)[C@@H](O)[C@@H]2O)c(=O)n1 [CYTARABINE] | – | MIC (Human alphaherpesvirus 2 [1]): < 3 µg/mL; MIC (Human alphaherpesvirus 1 [2]): < 3 µg/mL
CCC(=O)C(CCCCCCc1ccc(O)c(O)c1)C(=O)CC | 1.5 (≈ 4.68 µM) | –
CCC(=O)C(CC/C(C)=C/CCc1ccc2c(c1)OCO2)C(=O)CC | 3 (≈ 8.71 µM) | –
CCC(=O)C(CCCCCCc1ccc(OC(C)=O)cc1)C(=O)CC | 6 (≈ 17.3 µM) | –
CCCC(=O)C(CC/C(=C/CCc1ccc2c(c1)OCO2)CC)C(=O)OCC (centres undefined) | 12 (≈ 30.9 µM) | –
CCC(=O)C(CCCCCCc1ccc(C)cc1)C(=O)CC | 6 (≈ 19.8 µM) | –
CCC(=O)C(CCCCCCc1ccc(O)cc1)C(=O)CC | 3 (≈ 9.85 µM) | MIC (Human alphaherpesvirus 2 [3]): 12 µg/mL (≈ 39.4 µM); MIC (rhinovirus B14): 6 µg/mL (≈ 19.7 µM); MIC (Human alphaherpesvirus 2 [1]): 12 µg/mL (≈ 39.4 µM); MIC (Human alphaherpesvirus 1 [2]): 12 µg/mL (≈ 39.4 µM); Activity (Influenza A virus [4]): 94%; MIC [5]: 6 µg/mL (≈ 19.7 µM); MIC (rhinovirus A2): 3 µg/mL (≈ 9.85 µM); MIC [6]: 6 µg/mL (≈ 19.7 µM); MIC [7]: 3 µg/mL (≈ 9.85 µM); MIC (Human alphaherpesvirus 1 [8]): 12 µg/mL (≈ 39.4 µM); Activity (Influenza A virus [9]): 99.9%
CCC(=O)C(CCCCCCc1ccc2c(c1)OCO2)C(=O)CC | 6 (≈ 18 µM) | –
CCC(=O)C(CCCCCCc1ccc(Cl)cc1)C(=O)CC | 1.5 (≈ 4.65 µM) | –
CCC(=O)C(CC/C(=C/CCc1ccc2c(c1)OCO2)CC)C(C)=O (centres undefined) | 12 (≈ 34.8 µM) | –

Source: ChEMBL document CHEMBL3272294, “Antiviral activity of some beta-diketones. 1. Aryl alkyl diketones. In vitro activity against both RNA and DNA viruses” (1977)
